SUMO1-SIM PPI: SUMO1-SIM interaction modulation; P63165; AID 602429; 360,000 tested, 0.33% active; SUMO1 binding to a labelled peptide, TR-FRET, 1 h; inhibition, % at 20 µM; in the data active = inhibition above about 37%
Target sequence (P63165 whole entry, looked up): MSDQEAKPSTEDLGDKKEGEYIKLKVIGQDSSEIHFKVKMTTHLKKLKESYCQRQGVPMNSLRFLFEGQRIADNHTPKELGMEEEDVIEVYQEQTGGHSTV
LMPTP block: LMPTP (human) inhibition | P24666 | recombinant LMPTP-A, OMFP fluorogenic substrate, fluorescence intensity | inhibition, % at 20 µM | 360,000 tested, 0.22% active | AID 651560;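 active = compounds that cut the enzyme signal by at least half of the control window in the single-dose screen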
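Assay system: LMPTP-A phosphatase enzyme | Input: 0.625 nM enzyme | Also added: Fluorogenic phosphatase substrate OMFP at 400 µM final | Compound dosing: One test concentration per compound, 20 µM, with 3% DMSO overall | Schedule: 50 min enzyme reaction at room temperature, protected from light | Signal: Fluorescence intensity | Benchmarks: no-enzyme and uninhibited controls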
STEP block: blocks human striatal-enriched tyrosine phosphatase; recombinant STEP, OMFP fluorogenic substrate, fluorescence; inhibition, % at 20 µM; 360,000 tested, 0.25% active;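 active = inhibition at 20 µM, scaled per plate between control wells, above about 37%, limit read from the data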
Target sequence (P54829 whole entry, looked up): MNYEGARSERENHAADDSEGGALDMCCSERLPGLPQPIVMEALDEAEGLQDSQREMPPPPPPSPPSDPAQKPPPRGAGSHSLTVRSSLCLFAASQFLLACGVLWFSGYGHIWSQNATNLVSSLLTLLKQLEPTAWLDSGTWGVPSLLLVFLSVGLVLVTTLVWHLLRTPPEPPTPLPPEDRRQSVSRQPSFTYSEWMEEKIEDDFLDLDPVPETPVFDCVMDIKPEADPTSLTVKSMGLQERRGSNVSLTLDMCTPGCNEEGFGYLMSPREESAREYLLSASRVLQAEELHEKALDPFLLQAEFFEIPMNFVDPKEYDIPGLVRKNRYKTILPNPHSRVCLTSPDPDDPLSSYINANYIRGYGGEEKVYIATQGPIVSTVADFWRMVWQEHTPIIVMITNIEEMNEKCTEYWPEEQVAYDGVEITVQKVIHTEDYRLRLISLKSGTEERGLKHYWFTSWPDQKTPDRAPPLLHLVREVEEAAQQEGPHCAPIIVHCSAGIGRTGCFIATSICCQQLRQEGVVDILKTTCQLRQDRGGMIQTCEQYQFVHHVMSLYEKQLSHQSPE
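Material: STEP (striatal-enriched tyrosine phosphatase) enzyme, cell-free | Medium: 50 mM Bis-Tris pH 6.0 with 2.5 mM DTT and 0.005% Tween 20 | Read-out: Percent inhibition scaled to no-enzyme and uninhibited-enzyme controls, plate-pattern corrected | Signal: Fluorescence read at 480 nm ex / 540 nm em | Times: 20 min reaction, room temperature, in the dark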
HKDC1 inh: HKDC1 (human) hexokinase inhibition; Q2TB90; recombinant HKDC1, G6PDH/diaphorase resazurin coupled fluorescence; inhibition, % at 20 µM; 340,000 tested, 0.16% active;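 active = inhibition above about 35% when tested at 20 µM, limit read from the data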
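Material – in-house recombinant HK5 (HKDC1) enzyme · Quantity – HKDC1 at 5 µg/mL · Buffer or medium – pH 8.0 Tris buffer with 10 mM MgCl2 · Reagent – glucose with 1 mM ATP · Dosing – single 20 µM dose · Times – reaction time 90 min, room temperature, protected from light · Technique – resorufin fluorescence at 613 nm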
Scp1 inh: inhibitors of human Scp-1 phosphatase. inhibition, % at 20 µM. AID 493091. 340,000 tested, 0.88% active. Recombinant Scp1, phosphopeptide, malachite green phosphate absorbance;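 active = inhibition above about 50% at 20 µM, limit read from the data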
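Test system: SCP-1 phosphatase catalytic domain, residues 76-261 | Compound dosing: One concentration, 20 µM, with 1.0% DMSO | Schedule: 45 min room-temperature reaction, 5 min colour, 30 min stabiliser | Detection: Absorbance at 630 nm | Read-out basis: % inhibition of SCP-1 phosphate liberation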
DNMT1 block: inhibitors of human DNMT1 | 360,000 tested, 0.83% active | P26358 | inhibition (reported as % activation of signal), % at 10 µM | AID 588458 | DNMT1 molecular beacon, Hinp1I cleavage, fluorescence; in the data active = inhibition above about 50%
Scp1 confirm: Scp-1 (human) inhibition, single-dose confirmed; recombinant SCP-1 catalytic domain, phosphate release, malachite green absorbance; inhibition, % at 20 µM; 2,500 tested, 61% active; AID 540281; shares compounds with Scp1 inh
Scp-1 MG ctr: interferes with malachite green readout, flagging false Scp-1 hits; 2,500 tested, under 10 active; shares compounds with Scp1 inh; AID 540313; apparent inhibition (interference), % at 20 µM; Colorimetric interference counterscreen, malachite green absorbance 630 nm;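 note: compounds added after enzyme reaction finished so only phosphate colour detection is probed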
Scp-1 Tm shift: validation of human Scp-1 inhibitors by thermal shift binding; shares compounds with Scp1 inh; Recombinant SCP1, Sypro Orange thermal shift Tm; thermal shift relative to vanadate control, % at 40 µM; 1,500 tested, 25% active; AID 540329;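 active = substances whose mean melting-temperature shift, as a percentage of the reference inhibitor's shift, reaches about 5.3%, limit read from the data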
Numbers stand for hits; n = inactive; x = no result given. Only some compounds are listed: those with a hit (about 1.8% of all), similar ones and a draw of the others.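 Rule for the calls, unless noted: active = inhibition of at least 30% at 20 µM; inactive = the rest.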

SMILES	SUMO1-SIM PPI	LMPTP block	STEP block	HKDC1 inh	Scp1 inh	DNMT1 block	Scp1 confirm	Scp-1 MG ctr	others
O=C(O)c1cc(S(=O)(=O)N2CCN(S(=O)(=O)c3ccc4ccccc4c3)CC2)ccc1Br	n	n	n	n	59	n	63	n	Scp-1 Tm shift=8.7
Cc1ccc(C)c(-c2cc(C(=O)Nc3cccnc3)c3ccccc3n2)c1	n	n	n	n	n	n	x	x
CCOc1cc(/C=C/c2cccc[n+]2C)ccc1O	n	n	n	n	72	n	n	n
O=C(Nc1ccc(C(=O)N2CCN(c3ccccn3)CC2)cc1)c1ccc(Br)o1	n	n	n	n	n	n	x	x
C[C@H](CO)N1C[C@H](C)[C@@H](CN(C)S(C)(=O)=O)Oc2c(NC(=O)c3ccncc3)cccc2C1=O	n	n	n	n	55	n	n	n
N#CCNC1CC(=O)N(c2ccc(F)cc2)C1=O (centres undefined)	n	n	n	n	n	n	x	x
O=C(NCCCN1CCCC1=O)C1CCN(S(=O)(=O)c2cccc(Cl)c2Cl)CC1	n	n	n	n	n	n	x	x
COc1ccc2nc3cc(Cl)ccc3c(C#N)c2c1	n	n	n	n	n	n	x	x
COc1ccc(-c2oc3c(c2-c2cnc(OC)nc2)C(O)CC3)cc1 (centres undefined)	n	n	x	x	x	x	x	x
CCN(CC1CCCO1)C(=O)c1cc(COc2ccccc2SC)on1 (centres undefined)	n	n	n	n	n	n	x	x
CC(C)(C)C(=O)Nc1nnc(SCC(=O)NC2CCCC2)s1	n	n	n	n	n	n	x	x
CC(C)c1ccc(-c2c(C#N)c(N)nc3c2CCCCC3)cc1	n	n	n	n	99.6	n	n	n
CCc1nnc(NC(=O)CC(C)c2ccccc2)s1 (centres undefined)	n	n	n	n	58	n	n	n
Cc1ccccc1NCC(=O)N=Nc1c(O)[nH]c2ccc([N+](=O)[O-])cc12	n	n	n	n	n	n	x	x
COc1ccc([C@H]2C[C@@H](n3cc(C4CC4)nn3)[C@H](O)CN2CC2CCCCC2)cc1	n	n	n	x	x	n	x	x
O=C1CC(NS(=O)(=O)c2cccnc2)CN1c1cccc(F)c1 (centres undefined)	n	n	n	n	n	n	x	x
Cc1nn(CCc2nn[nH]n2)c2nc(-c3ccccc3)cc(C(F)(F)F)c12	n	n	n	n	63.6	n	70.6	n	Scp-1 Tm shift=n
Cc1cc2nc(C(C)(C)C)c(Cc3ccsc3)n2c(C)c1Br	n	n	x	x	x	x	x	x
COCc1cc(C)nc(NC2CCCCC2)c1C#N	n	n	n	n	n	n	x	x
COc1cc(NC(=S)N2CCCC(CO)C2)cc(OC)c1 (centres undefined)	n	n	n	n	70	n	n	n
CCCc1nc2sc3c(SCC(=O)NCc4ccco4)ncnc3c2c2c1CCC2	n	n	n	n	81.7	90.7	59.5	n	Scp-1 Tm shift=n
N#C/C(=C\c1ccc(/C=C(/C#N)c2nn(CCO)c(N)c2C#N)cc1)c1nn(CCO)c(N)c1C#N	60	n	n	n	68	n	n	n
Nc1ccc(S(=O)(=O)NCC(=O)OC2CCOC2=O)cc1[N+](=O)[O-] (centres undefined)	n	n	n	n	55	n	n	n
CCn1c(=O)cc(OCC(=O)NCc2ccco2)c2ccccc21	n	n	n	n	57.5	n	n	n
COc1ccc(S(=O)(=O)N2CCCC2)cc1C(C)C	n	n	n	n	52.9	n	n	n
SMILES	SUMO1-SIM PPI	LMPTP block	STEP block	HKDC1 inh	Scp1 inh	DNMT1 block	Scp1 confirm	Scp-1 MG ctr	others
Cc1cn(C2CCCCO2)c(=O)nc1NO (centres undefined)	n	n	n	n	n	n	x	x
CC(=O)N1CCN(C(=O)OC2CC3CC2[C@H]2CCCCN2C3=O)CC1 (some centres undefined)	n	n	x	x	x	x	x	x
CCN(CCNC(=O)C1CC(=O)N(CCc2ccccc2)C1)c1ccccc1 (centres undefined)	n	n	n	n	n	n	n	n
COc1ccc(C(=O)NC(=S)NCc2ccco2)cc1Br	n	n	n	n	n	n	x	x
COCc1cc(C)c(C#N)c(=S)[nH]1	n	n	n	n	53	n	n	n
COc1cc(/C=C/c2cccc[n+]2C)ccc1OCC(=O)Nc1ccccc1C	n	n	n	n	52	n	n	n
O=C(NCCc1ccccn1)C1CC(=O)N(Cc2ccccc2Cl)C1 (centres undefined)	n	n	n	n	n	n	n	n
CCc1nc2ccc(C(=O)N3CCCC(C(N)=O)C3)cn2c1N(C)Cc1ccc(OC)cc1 (centres undefined)	n	n	n	x	x	n	x	x
C[C@@H]1CNC(=O)c2c(C(=O)Nc3ccc(CNC(=O)OC(C)(C)C)cc3)ncn21	n	n	n	x	x	n	x	x
CCCC(=O)N1CCC1(C)C(=O)Nc1ccc(-n2cccc2)cc1 (centres undefined)	n	n	n	x	x	n	x	x
CC1(c2ccccc2)NC(=O)N(CC(=O)N2CCN(S(=O)(=O)c3ccccc3[N+](=O)[O-])CC2)C1=O (centres undefined)	n	n	n	n	50	n	n	n
Cc1ccc2nc3n(c(=O)c2c1)-c1ncccc1C(=O)NC3Cc1ccc(O)cc1 (centres undefined)	n	n	n	x	x	n	x	x
CC(=O)Nc1ccc(C(=O)N2CCCC(c3cc(C(=O)Nc4ccccc4)no3)C2)cc1 (centres undefined)	n	n	n	x	x	n	x	x
Cc1csc(=O)n1CCC(=O)OCC(=O)N(C)c1c(N)n(Cc2ccccc2)c(=O)[nH]c1=O	n	n	n	x	x	n	x	x
N#CC1=C(N)n2c(s/c(=C\c3ccco3)c2=O)=C(C#N)C1c1ccco1 (centres undefined)	n	n	n	n	63	95	71	n	Scp-1 Tm shift=18
COc1ccc(N(Cc2cc(=O)[nH]c3ccccc23)C(=O)CCl)cc1	n	n	n	n	n	n	x	x
Cc1ccc(CC(=O)N/N=C/c2ccc(OC(=O)c3ccc([N+](=O)[O-])cc3)cc2)cc1	n	n	n	n	61	n	42	n	Scp-1 Tm shift=n
O=C(O)c1ccc(N=Nc2c(O)[nH]c3ccc(Br)cc23)cc1	n	n	n	n	n	n	x	x
